Screening data from PubChem.
Hits are enriched below; roughly 1.9% of the tested compounds scored in any of these assays.
NPY Y1 blocker = NPY-Y1 (human) receptor antagonism; P25929; HEK293-CNG Y1 cells, membrane potential fluorescence; NPY at EC95, then isoproterenol; inhibition, % at 3.6 µM; hit rate 1% among 200,000; AID 1040;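 active = inhibition above the campaign mean inhibition of all tested compounds plus 3 SD, cut at about 20% in these data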
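Material: HEK293 Y1/CNG channel cell line; also added: NPY (25 nM), isoproterenol (1 µM), Ro 20-1724 (25 µM); doses: one concentration, 3.6 µM, in 0.4% DMSO; schedule: compound incubation 1 h at room temperature, readout 45 min post-stimulation; technique: membrane potential fluorescence; measure: fluorescence ratio normalized to % inhibition between controls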
NPY2 pot ag = potentiators or agonists of human neuropeptide Y receptor Y2; P49146; cells expressing NPY-Y2, potentiator/agonist read-out; activation, % at 3.6 µM; hit rate 0.45% among 220,000; AID 1359; in the data active = activation above about 27%;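 also: cells stimulated with NPY near EC25 plus isoproterenol at EC100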
Target sequence (P49146 whole entry, looked up): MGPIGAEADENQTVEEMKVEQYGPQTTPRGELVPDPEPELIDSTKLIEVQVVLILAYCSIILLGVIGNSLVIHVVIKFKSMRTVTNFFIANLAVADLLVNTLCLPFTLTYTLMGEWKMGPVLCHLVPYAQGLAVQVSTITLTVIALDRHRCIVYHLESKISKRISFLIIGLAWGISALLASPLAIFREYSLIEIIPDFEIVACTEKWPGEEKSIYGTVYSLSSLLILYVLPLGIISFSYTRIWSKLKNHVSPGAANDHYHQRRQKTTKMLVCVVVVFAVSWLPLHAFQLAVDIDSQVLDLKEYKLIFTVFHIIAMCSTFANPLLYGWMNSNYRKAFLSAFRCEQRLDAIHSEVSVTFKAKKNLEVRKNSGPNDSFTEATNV
NPY Y2 blocker = antagonists of human neuropeptide Y receptor Y2. NPY-Y2 expressing cells, antagonist mode. inhibition, % at 2.7 µM. P49146. hit rate 0.99% among 140,000. AID 793; in the data active = inhibition above about 17%
NPY-Y1 PAM-ag = potentiates or activates human NPY-Y1 receptor. activation, % at 3.6 µM. NPY-Y1 expressing cells, potentiator/agonist activation. hit rate 0.37% among 220,000. P25929; in the data active = activation above about 33%, passing the limit was not always enough;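 also: cells stimulated with NPY at EC10 then isoproterenol at EC100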
Hits are given with their value; – = inactive; · = no result shown.

SMILES | NPY Y1 blocker | NPY2 pot ag | NPY Y2 blocker | NPY-Y1 PAM-ag
CSc1ncccc1C(=O)Nc1nnc(C2CC2)s1 | – | – | · | –
COC(=O)Cn1c2ccc(F)cc2c2nc(C)sc21 | – | – | – | –
COc1ccccc1NC(=O)C1=C(C)NC(SCC(=O)Nc2ccc(C(=O)O)cc2)=C(C#N)C1c1cccs1 (stereo not given) | · | – | · | –
O=C(Cc1ccccc1)N1CCc2ccccc21 | – | – | – | –
Cc1nn(-c2ccccc2)c(N)c1N=Nc1cccnc1 | – | – | · | –
Cn1c2c(c(=O)n(C)c1=O)C(C(F)(F)F)(C(F)(F)F)N=C(c1ccccc1Cl)N2 | – | – | – | –
Cc1nc2sccn2c(=O)c1CCN1CCC(=C(c2ccccc2)c2ccc(F)cc2)CC1 | 40 | – | 44 | –
CCC(C)(C(=O)NC1CCCCC1)N(C(=O)Cc1cccs1)c1ccccc1 (stereo not given) | 34 | – | 17 | –
COc1ccc(/C=C/C(=O)NCC(=O)N2CCC(N(C)CCN3CCOCC3)CC2)cc1OC | – | – | · | –
Cc1ccc(OCc2nc(C#N)c(N3CCN(Cc4ccccc4)CC3)o2)cc1 | 23 | – | 41 | –
COc1ccc(Nc2nc(N3CCCCC3)nc3ccccc23)c(OC)c1 | 40.8 | – | 49.6 | –
Cc1cccc(OCC(O)Cn2c(=N)n(CCN3CCCCC3)c3ccccc32)c1 (stereo not given) | 57 | – | 84 | –
COC(=O)Cn1c2ccc(Cl)cc2c2nc(C)sc21 | · | – | · | –
COc1cccc(CN2CCNC(=O)C2CC(=O)N(C)Cc2cnccn2)c1OC (stereo not given) | – | – | · | –
CN(C)c1ccc(N=Nc2ccccc2C(=O)OCC(=O)NCC2CCCCC2)cc1 | – | 53.8 | – | 59.2
Cc1c(NC(=O)c2cccs2)cccc1-c1nc2ccccc2s1 | – | 27 | – | 46
CC(=O)c1c(C)nc2ccc(Br)cc2c1C(=O)O | – | – | – | –
Cc1occc1C(=O)Nc1nnc(-c2cccs2)s1 | – | – | · | –
COc1ccccc1NC(=O)c1ccccc1-c1nc(-c2ccccc2OC)no1 | – | – | – | –
Cc1ccc2nc(-c3cccnc3)c(Nc3ccccc3C)n2c1 | – | 41.2 | · | 46.1
O=C1NC(c2ccccc2OC(F)F)Oc2ccccc21 (stereo not given) | – | 56.5 | · | 46.1
CN(Cc1ccccc1)C(=O)c1oc(=O)c2ccccc2c1-c1ccccc1 | 31.3 | – | 22.8 | –
C1CCN(c2nc(N3CCCCC3)nc(N3CCNCC3)n2)CC1 | – | 96 | – | 103
CCC(C)(C(=O)NC1CCCCC1)N(CC1CCCO1)C(=O)Cc1cccs1 (stereo not given) | 21 | – | · | –
CCC(C)(C(=O)NC1CCCC1)N(Cc1cccs1)C(=O)Cc1cccs1 (stereo not given) | 37 | – | 38 | –
SMILES | NPY Y1 blocker | NPY2 pot ag | NPY Y2 blocker | NPY-Y1 PAM-ag
Cc1ccc(-c2nc3ccccc3c(=O)n2NC(=S)N(C)C)cc1 | – | – | – | –
COC(=O)CSc1nc2ccc(NC(=O)c3ccccc3C(=O)N3CCOCC3)cc2s1 | – | 95 | – | 109
COc1cc(C)nc(NC(=S)N(C)C(=O)c2ccccc2)n1 | · | – | · | –
Cc1nc(CSc2nc3[nH]ncc3c(=O)n2-c2ccccc2)cs1 | – | – | – | –
CCOC(=O)c1c(C)n(C)c2cc(Br)c(O)c(O)c12 | · | – | · | –
CC(=O)c1sc(C(=O)O)c(-c2ccco2)c1-c1ccco1 | · | – | · | –
O=C(c1ccco1)N(CCCN1CCOCC1)c1nc(-c2ccc(Cl)cc2)cs1 | 41 | – | 30 | –
CCC(C)(C)NC(=O)C(c1ccc(C)o1)N(Cc1cccs1)C(=O)Cn1nnc2ccccc21 (stereo not given) | 70 | – | 50 | –
COc1cc(C2=NOC(C(=O)NCc3cccs3)C2)cc(OC)c1OC (stereo not given) | – | – | – | –
COc1cc(-c2cc(C(=O)NN3CCN(C)CC3)c3ccccc3n2)cc(OC)c1OC | – | – | – | –
Cc1ccc(NC(=O)Cc2cc(C(=O)O)c3ccccc3n2)c(C)c1 | – | 80 | · | 78
CCNC(=O)CSc1nnc(-c2ccccc2Br)n1-c1cccc(C(F)(F)F)c1 | – | – | – | –
CCOc1ccc(C2CC(c3ccccc3C)n3ncnc3N2)cc1 (stereo not given) | 21 | – | 24 | –
COC(=O)C1=C(Nc2ccc(C)cc2)C=C(C)C(C(=O)OC)C1c1ccc(OC)cc1 (stereo not given) | 29.5 | – | 23.1 | –
c1ccc2c(N3CCCCC3)nc(N3CCCC3)nc2c1 | 55.9 | – | 32.3 | –
Cc1cccc(C)c1Nc1nnc(SCC(=O)c2ccc3c(c2)NC(=O)CO3)s1 | – | – | – | –
O=C(NC1CCCC1)C1CCN(c2cnccn2)CC1 | – | – | · | –
Cc1nn(C)c(C(=O)N2CCOCC2)c1Cl | – | – | – | –
Cc1ccc(OCC(O)Cn2c(=N)n(Cc3ccccc3)c3ccccc32)cc1 (stereo not given) | 23 | – | 32 | –
Cc1cc(OCC(F)(F)C(F)(F)C(F)(F)C(F)(F)C(F)(F)C(F)F)nc(N)n1 | – | 37.9 | – | 62.2
O=C(Nc1ccc(Cl)cc1)Nc1ccc2c(c1)N1CCN=C1S2 | – | – | – | 35
COc1ccc(Nc2nc(N3CCCC3)nc(N3CCCC3)n2)c(OC)c1 | – | – | – | –
Nc1ccc(O)c2c1C(=O)c1ccccc1C2=O | – | 56.6 | – | 54.4
Cc1c(NC(=O)c2cc(-n3cnnc3)ccc2Cl)cccc1-c1nc2ccccc2s1 | – | – | – | –
Cc1ccc(NC(=O)C2CCCN2C(=O)OC(C)(C)C)cc1C (stereo not given) | · | – | · | –
SMILES | NPY Y1 blocker | NPY2 pot ag | NPY Y2 blocker | NPY-Y1 PAM-ag
CCN(Cc1ccccc1)c1ccc(N=Nc2nn(C)c(C)c2[N+](=O)[O-])cc1 | – | 40.7 | – | 58.0
C=CCSc1nc(N)c(C#N)c(-c2ccc(C)cc2)c1C#N | – | 45 | – | 45
CCN(CC)c1nc2ccccc2c(N)c1-c1ccccc1 | 29 | – | 23 | –
O=c1cc(-c2ccccc2Cl)oc2c(NS(=O)(=O)c3cc(Cl)cc(Cl)c3O)ccc(O)c12 | – | 41 | – | 56
CC(=O)N1C(=O)N(C(C)=O)C2C1N(C)C(=O)N2C(C)=O (stereo not given) | – | – | · | –
O=C(Nc1ccc2nc(SCc3ccc(Cl)cc3)sc2c1)c1ccccc1C(=O)N1CCOCC1 | – | – | – | –
CCOC(=O)c1c(C)nc2sccn12 | – | – | – | –
COc1ccc(/C=N/NC(=O)COc2cc(C)cc(C)c2)cc1COC(C)=O | – | – | – | –
CCOc1ccc(Oc2c(/C=N/NC(=O)COc3ccccc3OC)c(C)nn2-c2ccccc2)cc1 | 30 | – | 26 | –
O=C(COC(=O)c1ccc[nH]c1=O)NC1CCCCC1 | · | – | · | –
COc1ccc(/C=N/NC2=NCCCCC2)c(OC)c1 | – | – | · | –
N#Cc1nc(COc2ccccc2)oc1N1CCN(Cc2ccccc2)CC1 | 21 | – | 28 | –
CC1(C)SC(=S)N(/N=C/c2ccc(O)cc2)C1N(O)C(=O)Nc1ccc([N+](=O)[O-])cc1 (stereo not given) | – | 32.7 | – | –
Cc1nc2c3cc(Cl)ccc3n(CCN3CCCCC3)c2s1 | 25 | – | 33 | –
